Active and inactive are the calls of the source. The rule behind the calls is not given here.
Experiments:
[1] = Cmax in Sprague-Dawley rat at 20 mg/kg, po administered as single dose and measured after 0.25 to 24 hrs by HPLC analysis; assay type: ADME, organism-based; set-up: dose 20 mg/kg, route oral; settings: in vivo
How it was run: (§1)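 Male/female unspecified SD rats, n = 3 per group, received a single dose of TFV at 20 mg/kg by mouth or 5 mg/kg intravenously. Prodrugs were given orally at an equimolar […]. PK parameters were calculated for the released TFV and reported as means.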

[2] = Tmax in Sprague-Dawley rat at 20 mg/kg, po administered as single dose and measured after 0.25 to 24 hrs by HPLC analysis; assay type: ADME, organism-based; settings: in vivo; how it was run: as §1
[3] = Half-life in Sprague-Dawley rat at 20 mg/kg, po administered as single dose and measured after 0.25 to 24 hrs by HPLC analysis; assay type: ADME, organism-based; settings: in vivo; how it was run: as §1
[4] = Cytotoxicity against human HepG2.2.15 cells infected with HBV; assay type: cell-based, HepG2 2.2.15
How it was run: (§2)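 HepG 2.2.15 cells; IC50 is the concentration giving 50% inhibition of cytoplasmic HBV-DNA synthesis; CC50 comes from a CPE (cytopathic effect) cytotoxicity assay in the same cells. Both were derived by the Reed & Muench method, and each experiment was run at least twice separately. SI = CC50/IC50.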

Hepatitis B virus [5] = experiment: Antiviral activity against HBV infected in human HepG2.2.15 cells assessed as reduction in cytoplasmic DNA synthesis by reed and munch method; assay type: functional, organism-based; how it was run: as §2
[6] = AUC(0 to infinity) in Sprague-Dawley rat at 5 mg/kg, iv; assay type: ADME, organism-based; set-up: dose 5 mg/kg, route intravenous, time infinity; settings: in vivo; how it was run: as §1
[7] = Half-life in Sprague-Dawley rat at 5 mg/kg, iv; assay type: ADME, organism-based; settings: in vivo; how it was run: as §1
[8] = Clearance in Sprague-Dawley rat at 5 mg/kg, iv; assay type: ADME, organism-based; settings: in vivo; how it was run: as §1
[9] = AUC(0 to infinity) in Sprague-Dawley rat at 20 mg/kg, po administered as single dose and measured after 0.25 to 24 hrs by HPLC analysis; assay type: ADME, organism-based; set-up: dose 20 mg/kg, time infinity, route oral; settings: in vivo; how it was run: as §1
[10] = Selectivity index, ratio of CC50 for human HepG2.2.15 cells to IC50 for HBV infected in human HepG2.2.15 cells; assay type: toxicity, cell-based; settings: read-out: Ratio CC50/IC50; how it was run: as §2
[11] = Oral bioavailability in Sprague-Dawley rat at 20 mg/kg administered as single dose and measured after 0.25 to 24 hrs by HPLC analysis; assay type: ADME, organism-based; settings: in vivo; how it was run: as §1
[12] = Toxicity against C57BL/6 mouse hydrodynamically infected with pHBV1.3 mer plasmid carrying HBV genotype D assessed as change in body weight at 0.1 to 1 mg/kg, po once daily and measured upto 6 days post treatment; assay type: organism-based; settings: in vivo, 144 h
HBV genotype D [13] = experiment: Antiviral activity against HBV genotype D hydrodynamically infected as pHBV1.3 mer plasmid carrying viral genome in C57BL/6 mouse assessed as reduction in serum viral DNA level at 0.1 to 1 mg/kg, po once daily and measured upto 6 days post treatment by qRT-PCR analysis; assay type: functional, organism-based; settings: hepatitis B virus genotype D
How it was run: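 C57BL/6 mice received the HBV 1.3mer plasmid by hydrodynamic tail-vein injection. From one day later they were dosed by oral gavage twice daily at […], with vehicle groups of 20% Kolliphor HS 15 or water; ETV was given once daily. There were 5-6 mice per group. Serum HBV DNA was measured by real-time PCR on days 0, 2, 4 and 6, and body weight was tracked over the 6 days.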

HBV genotype D [14] = experiment: Antiviral activity against HBV genotype D hydrodynamically infected as pHBV1.3 mer plasmid carrying viral genome in C57BL/6 mouse assessed as log10 reduction in serum viral DNA level at 0.10 to 0.50 mmol/kg/day, po via gavage administered as twice daily dosage and measured on day 4 post treatment by qRT-PCR analysis; assay type: functional, hepatitis B virus genotype D
How it was run: (§3)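 C57BL/6 mice were hydrodynamically injected with HBV 1.3mer plasmid. From one day later (day 0), they were gavaged twice daily at […] or with vehicle; ETV was given orally once daily; n = 5-6 per group. Blood was taken at days 0, 2, 4 and 6, and serum HBV DNA was measured by real-time PCR. Body weight was recorded over 6 days of treatment. Significance was set against vehicle.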

Hepatitis B virus [15] = experiment: Antiviral activity against HBV infected in pekin duck assessed as reduction in serum viral DNA level administered via oral gavage twice daily for 14 days and measured on day 14 post treatment and on day 3 after treatment cessation by qRT-PCR analysis; assay type: functional, organism-based
How it was run: (§4)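 DHBV-infected ducks, six per group, were gavaged twice daily at 0.1, 0.2 or […] or with vehicle (0.5% CMC-Na or water); 3TC was given orally once daily. Blood was collected at day 0 (pretreatment), day 7, day 14 and 3 days after cessation. Serum DHBV DNA was extracted and quantified by real-time PCR. Body weight was monitored during treatment. Comparison was against vehicle.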

[16] = Toxicity against Pekin duck infected with HBV assessed as change in body weight at 0.1 to 0.4 mmol/kg, po twice daily for 14 days administered via gavage and measured every day during compound dosing; assay type: organism-based; settings: anas platyrhynchos, in vivo, 336 h; how it was run: as §4
Hepatitis B virus [17] = experiment: Potency index, ratio of TFV IC50 to compound IC50 for antiviral activity against HBV infected in human HepG2.2.15 cells; assay type: functional
Hepatitis B virus [18] = experiment: Potency index, ratio of Lamivudine IC50 to compound IC50 for antiviral activity against HBV infected in human HepG2.2.15 cells; assay type: functional
Rattus norvegicus [19] = experiment: Ratio of compound oral bioavailability in Sprague-Dawley rat at 45.5 mg/kg administered as single dose to TFV oral bioavailability in Sprague-Dawley rat at 20 mg/kg administered as single dose by HPLC analysis; assay type: ADME, organism-based; settings: in vivo
How it was run: (§5)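 SD rats received a single oral dose at equimolar […] (TFV 20 mg/kg); intravenous TFV was given at 5 mg/kg. PK parameters were derived from plasma TFV, including oral bioavailability F; n = 3 per group.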

HBV genotype D [20] = experiment: Antiviral activity against HBV genotype D hydrodynamically infected as pHBV1.3 mer plasmid carrying viral genome in C57BL/6 mouse assessed as reduction in serum viral DNA level administered via oral gavage twice daily and measured upto 6 days post treatment by qRT-PCR analysis; assay type: functional, organism-based; settings: hepatitis B virus genotype D; how it was run: as §3
Rattus norvegicus [21] = experiment: Ratio of compound oral bioavailability in Sprague-Dawley rat at 45.5 mg/kg administered as single dose to TDF oral bioavailability in Sprague-Dawley rat at 44.3 mg/kg administered as single dose by HPLC analysis; assay type: ADME, organism-based; settings: in vivo; how it was run: as §5
Hepatitis B virus [22] = experiment: Antiviral activity against HBV infected in pekin duck assessed as reduction in serum viral DNA level at 0.4 mmol/kg, po once daily for 14 days and measured on days 7, 14 post treatment and on day 3 after treatment cessation by qRT-PCR analysis; assay type: functional, organism-based
[23] = Toxicity against Pekin duck infected with HBV assessed as change in body weight at 0.2 to 0.4 mmol/kg, […] for 14 days and measured every day during compound dosing; assay type: organism-based; settings: anas platyrhynchos, in vivo, po, 336 h
How it was run: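 DHBV-infected ducks, six per group, were gavaged twice daily at 0.1, 0.2 or […], with vehicle groups of 0.5% CMC-Na or water; 3TC was given orally once daily. Serum DHBV DNA was measured by real-time PCR on days 0, 7 and 14 and 3 days after dosing stopped, and body weight was monitored. Data are mean ± SD.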

SMILES	CC50 [4]	IC50 (Hepatitis B virus [5])	selectivity ratio [10]	other results
C[C@H](Cn1cnc2c(N)ncnc21)OCP(=O)(O)O [TENOFOVIR ANHYDROUS]	435 µM	16 µM	27	Cmax [1]: 207 ng/mL; Tmax [2]: 0.833 h; half-life [3]: 3.56 h; AUC(0-inf) [6]: 15800 ng·h/mL; half-life [7]: 10.2 h; clearance [8]: 5.35 mL/min/kg; AUC(0-inf) [9]: 888 ng·h/mL; bioavailability [11]: 1.41%
CC(C)C[C@H](N)C(=O)OCCOP(=O)(CO[C@H](C)Cn1cnc2c(N)ncnc21)OCCOC(=O)[C@@H](N)CC(C)C	218 µM	> 13 µM		
CC(C)[C@H](N)C(=O)OCCCOP(=O)(CO[C@H](C)Cn1cnc2c(N)ncnc21)OCCCOC(=O)[C@@H](N)C(C)C	51.9 µM	> 3.24 µM		
CC[C@H](C)[C@H](N)C(=O)OCCOP(=O)(CO[C@H](C)Cn1cnc2c(N)ncnc21)OCCOC(=O)[C@@H](N)[C@@H](C)CC	294 µM	12.2 µM	24	
CC(C)[C@H](N)C(=O)OCCOP(=O)(CO[C@H](C)Cn1cnc2c(N)ncnc21)OCCOC(=O)[C@@H](N)C(C)C	218 µM	2.6 µM	84	
C=C1[C@H](CO)[C@@H](O)C[C@@H]1n1cnc2c(=O)[nH]c(N)nc21.O [ENTECAVIR]				Activity [12]: Non-Toxic; inhibition (HBV genotype D [13]): Active
CC(C)OC(=O)OCOP(=O)(CO[C@H](C)Cn1cnc2c(N)ncnc21)OCOC(=O)OC(C)C.O=C(O)/C=C/C(=O)O [TENOFOVIR DISOPROXIL FUMARATE]	20.7 µM	0.85 µM	24	log(activity) (HBV genotype D [14]): 1.7; inhibition (Hepatitis B virus [15]): Dose-dependent effect; Activity [16]: Non-Toxic
CC(C)[C@H](N)C(=O)OCOP(=O)(CO[C@H](C)Cn1cnc2c(N)ncnc21)OCOC(=O)[C@@H](N)C(C)C.Cl	57.3 µM	0.71 µM	80	log(activity) (HBV genotype D [14]): 1.1; Ratio IC50 (Hepatitis B virus [17]): 22; inhibition (Hepatitis B virus [15]): Dose-dependent effect; Ratio IC50 (Hepatitis B virus [18]): 3; Ratio (Rattus norvegicus [19]): 7; inhibition (HBV genotype D [20]): Dose-dependent effect; Activity [16]: Non-Toxic; Ratio (Rattus norvegicus [21]): 3
Nc1ccn([C@@H]2CS[C@H](CO)O2)c(=O)n1 [LAMIVUDINE]	> 218 µM	2.22 µM	> 98	inhibition (Hepatitis B virus [22]): Active; Activity [23]: Non-Toxic
C[C@H](Cn1cnc2c(N)ncnc21)OCP(=O)(OCCOC(=O)[C@@H](N)Cc1ccccc1)OCCOC(=O)[C@@H](N)Cc1ccccc1	315 µM	2.93 µM	97	
CC[C@H](C)[C@H](N)C(=O)OCCCOP(=O)(CO[C@H](C)Cn1cnc2c(N)ncnc21)OCCCOC(=O)[C@@H](N)[C@@H](C)CC	315 µM	> 49.6 µM		
CC(C)C[C@H](N)C(=O)OCCCOP(=O)(CO[C@H](C)Cn1cnc2c(N)ncnc21)OCCCOC(=O)[C@@H](N)CC(C)C	218 µM	4.22 µM	47	

Source: ChEMBL document CHEMBL4396904, “Design, Synthesis, and Anti-HBV Activity of New Bis(l-amino acid) Ester Tenofovir Prodrugs” (ACS Med Chem Lett, 2019)
